Laboratory results taken from the EternaBench riboswitch data.

Test system: MS2 coat protein
Experiment: apparent Kd, MS2 coat protein; higher = weaker binding; RNA-MaP array
How it was run: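 Apparent Kd is the median of per-cluster binding-curve fits for designed RNAs transcribed from sequenced DNA templates on an Illumina sequencing chip. The RNAs were incubated at room temperature with fluorescently labeled MS2 coat protein at 1.5 nM to 3 μM, with or without input ligand, and designs measured on fewer than 10 clusters were excluded.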

[1] = designed as: OFF switch for flavin mononucleotide, no ligand
[2] = ligand present: flavin mononucleotide, designed as: OFF switch for flavin mononucleotide
[3] = designed as: ON switch for flavin mononucleotide, no ligand
[4] = ligand present: flavin mononucleotide, designed as: ON switch for flavin mononucleotide
[5] = designed as: OFF switch for theophylline, no ligand
[6] = ligand present: theophylline, designed as: OFF switch for theophylline

Row | Sequence | apparent Kd [1] | apparent Kd [2] | apparent Kd [3] | apparent Kd [4] | also measured
1 | CGUCUACAUGAGGAUCACCCAUGUCAGGAUAUACACCAACAACCUUCGCGAGAUAGGUGUAGAAGGGACGGGUA | 8.76 nM | 13.5 nM | – | – | –
2 | GUGCAGUUAUUAGGAUAUAAGACAUGGGACAUGAGGAUCACCCAUGUCGUAAGAAAUACCGUUGAUUAGAAGGAAUUCCGGCAC | – | – | 1010 nM | 283 nM | –
3 | UGUUUUAAAGAGGAUAUGACAACGGUUCCACCGUCAGAAGGCUUUACAUGAGGAUCACCCAUGUACUGGAGUGA | 17.3 nM | 81.9 nM | – | – | –
4 | UUUGCUACCUAGAAGGCUGACGAGACAUGAGGAUCACCCAUGUUGGAAAUUCUUACGGCAAUGGCAGAGGAUAUAGGACGAAAA | 7.66 nM | 11.3 nM | – | – | –
5 | GUAGCUGAGUGUGAUACCAGAAACGACGUCCUUUAUCAUAACAUGAGGAUCACCCAUGUCUUCCCUUGGCAGCACUUUUCGGUCU | – | – | – | – | apparent Kd [5]: 36.9 nM; apparent Kd [6]: 64.8 nM
6 | CCCAAGCCAGCUGAUACCAGUGACGUGGUCAGAAUGUGCGACAUGAGGAUCACCCAUGUACACCCUUGGCAGCAGUAGAACGGUU | – | – | – | – | apparent Kd [5]: 14.4 nM; apparent Kd [6]: 51.7 nM
7 | CCAUGACAUGAGGAUCACCCAUGUGGGUGCAGACAAGGAUAUAGUAAGAAUAGGAUAGAUCUAGAAGGUGUCAUUA | – | – | 528 nM | 282 nM | –
8 | ACCGGCACCUAGGAUACCAGAUCCACAACAAACAUGAGGAUCACCCAUGUAUAAAGUGGUAUCCCUUGGCAGCCUGUGACAAUCG | – | – | – | – | apparent Kd (designed as: ON switch for theophylline, no ligand): 16.5 nM; apparent Kd (ligand present: theophylline, designed as: ON switch for theophylline): 14.8 nM
9 | UCGUCACAUGUUAGGAUAUUGCUAGGAUCCUAGAACAAGAAGGAACAUGAGGAUCACCCAUGUCAGUGAAUCAU | 23 nM | 36 nM | – | – | –
10 | AUUACAAGCACAGGAUAUAACAGUUGGUUCACAUGAGGAUCACCCAUGUAGCAUUGGGAAGUAGCUUAGAAGGGUGAGGUGGUU | – | – | 183 nM | 107 nM | –
11 | ACUAAACAUGAGGAUCACCCAUGUAAUUGAAGCUAAGGAUAUCAGAAGAAUGGUGAUUCAUGAGAAGGAAGCGAUU | – | – | 86.9 nM | 58.6 nM | –
12 | UUACAGAAAGGAUAUACAUGAGGAUCACCCAUGUAGUAUGAGUUGGUGAGAGUUCGUGGUAGAAGGUUCCGCAA | 53 nM | 55.2 nM | – | – | –
13 | CCUAACCACAAGAAGGAUGAGAUGCGGCAUUUCAUAGGAUAUUGAUCACAUGAGGAUCACCCAUGUUGCCGUAAGGCGCUAGUC | – | – | 321 nM | 136 nM | –
14 | AUAUCAGGGUAGAAGGCAGCAUCAACAUGAGGAUCACCCAUGUAUAGGCACGUAGCCGCACGUGCUGAGGAUAUACGUUAUAAU | – | – | 16.4 nM | 6.41 nM | –
15 | ACAGUACAUGAGGAUCACCCAUGUAGAAGAUGCUCAGGAUAUUGUGAGUCAGGUUAUGUACAAGAAGGGAGGCACG | – | – | 25.4 nM | 14.1 nM | –
16 | GUCAAAUGUCAGAAGGUAGUGAUGUACUAAGGCUAAGGAUAUGAAGAAAAGAAAAUUACCGUUGACAUGAGGAUCACCCAUGUC | – | – | 13.8 nM | 9.86 nM | –
17 | GAGGAGUAGUAGUCCGACACAUGAGGAUCACCCAUGUUAUGGAGAAGGCCGGAUCUGAGUAGAGCGGAGGAUAUCCUGAAUUAA | – | – | 26.7 nM | 19.8 nM | –
18 | UAUCGAAGGUUUAAGGAUAUCGGCAGGCUCACAUGAGGAUCACCCAUGUCGCGAACAUCGCGCUACGAGAAGGUAAUCUUGAUGCA | – | – | 58.9 nM | 24.3 nM | –
19 | CUAAAGGAUGAAGGAUAUUUGAGUGACACGCAGAAAGAAGGUCAAGCUUACAUGAGGAUCACCCAUGUGCGUGAGUGCAGGUGC | 14.4 nM | 13.3 nM | – | – | –
20 | GCUGUAAAGGAGAAGGUGAAUCGUAAGCUUGGUCAAGGAUAUCCGACUGGACAUGGCUGCAGACAUGAGGAUCACCCAUGUGCG | 237 nM | 113 nM | – | – | –
21 | UUCAUGUUAGGAUAUAGUGUAAGAGCGGGCGGGACUCUAUUCUAGAAGGAACAUGAGGAUCACCCAUGUUAAGG | 213 nM | 124 nM | – | – | –
22 | CUCAAACAUGAGGAUCACCCAUGUAAGGAUAUCCGUAAUAAAUUUGGUAAGAGGCGGCGGAGAAGGUACGCAGC | 19.1 nM | 17.9 nM | – | – | –
23 | AGUUAACCGGGUGUUCUACAUGAGGAUCACCCAUGUACACUCAGAAGGCUCGAAUCUAGGGAUGGAGAGGAUAUGAAAACUGAU | 21.4 nM | 36.5 nM | – | – | –
24 | UAACCACCGCAGGAUAUGCUAUGUUCAGUGUCUGCAGAAGGGCGUACAUGAGGAUCACCCAUGUAGUGACCUCA | 95.2 nM | 110 nM | – | – | –
25 | UAUUGUAUAGGAUAUACAUGAGGAUCACCCAUGUUCGAUGUUUGGAGCCUGCUUCAUAGUAGAAGGAUACGCCC | 16.3 nM | 16.7 nM | – | – | –
26 | GGCGCUACGCCGGUACAUGAGGAUCACCCAUGUCCAUAUGUAAGAAGGUCUGGCGGGACGACAAAGAAGGAUAUUACAGAUUGC | – | – | 33.7 nM | 24.9 nM | –
